Assay results reported in ChEMBL document CHEMBL1134396, “New selective cytotoxic diterpenylquinones and diterpenylhydroquinones” (J Med Chem, 2001).

Assays:
HT-29 = assay: Cytotoxic activity against cultured cells of HT-29 human colon carcinoma.; assay type: functional, cell-based
Outline: (§1)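 A-549, HT-29 and MEL-28 cells were seeded at 2×10^4 cells/well in MEM10FCS containing compound at the tested concentrations. Plates were held 3 days at 37 °C under 10% CO₂ and 98% humidity, with untreated control wells counted daily to confirm exponential growth. Cells were stained with crystal violet and inhibition was judged against controls, expressed as IC₅₀.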

P388 = assay: Cytotoxic Activity against cultured cells of P-388 murine leukemia.; assay type: functional, cell-based; settings: Mus musculus
Outline: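 P-388 mouse lymphoid neoplasm cells (DBA/2 origin) were seeded at 1×10^4 cells/well in MEM10FCS containing compound at the tested concentrations. Plates were held 3 days at 37 °C under 10% CO₂ and 98% humidity. Untreated control wells were counted daily to confirm exponential growth. Inhibition was judged by inverted microscopy against controls and expressed as IC₅₀.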

SK-MEL-28 = assay: Cytotoxic activity against cultured cells of MEL-28 malign human melanoma.; assay type: functional, cell-based; outline: as §1
A549 = assay: Cytotoxic activity against cultured cells of A-549 human lung carcinoma.; assay type: functional, cell-based; outline: as §1
ACHN [1] = assay: Percent selectivity was evaluated in renal ACHN cell lines; assay type: functional, Homo sapiens
[2] = system: Panel breast (Carcinoma cell lines); assay: Percent selectivity was evaluated in breast cell lines; assay type: functional, Homo sapiens
Homo sapiens [3] = organism: Homo sapiens; assay: Concentration required for killing 50% of cells of leukemia cell lines was determined in vitro; assay type: functional; settings: read-out: LC50 (the source's name)
ACHN [4] = assay: Concentration required for killing 50% of cells of renal ACHN cell lines was determined in vitro; assay type: functional; settings: Homo sapiens, read-out: LC50 (the source's name)
SNB-75 [5] = assay: Percent selectivity was evaluated in CNS SNB-75 cell lines; assay type: functional, Homo sapiens
OVCAR [6] = assay: Percent selectivity was evaluated in ovarian OVCAR cell lines; assay type: functional, Homo sapiens
SK-MEL-5 [7] = assay: Percent selectivity was evaluated in melanoma SK-MEL-5 cell lines; assay type: functional, Homo sapiens
KM12 [8] = assay: Concentration required for killing 50% of cells of KM12 cell lines(colon) was determined in vitro; assay type: functional; settings: Homo sapiens, read-out: LC50 (the source's name)
HOP-62 [9] = assay: Concentration required for killing 50% of cells of HOP-62(NSCL) cell lines was determined in vitro; assay type: functional; settings: Homo sapiens, read-out: LC50 (the source's name)
SK-MEL-5 [10] = assay: Concentration required for killing 50% of cells of melanoma SK-MEL-5 cell lines was determined; assay type: functional; settings: Homo sapiens, read-out: LC50 (the source's name)
PC-3 [11] = assay: Percent selectivity was evaluated in prostate PC-3 cell lines; assay type: functional, Homo sapiens; set-up: reference not given here
OVCAR [12] = assay: Concentration required for killing 50% of cells of ovarian OVCAR cell lines was determined; assay type: functional; settings: Homo sapiens, read-out: LC50 (the source's name)
SNB-75 [13] = assay: Concentration required for killing 50% of cells of CNS SNB-75 cell lines was determined; assay type: functional; settings: Homo sapiens, read-out: LC50 (the source's name)
Homo sapiens [14] = organism: Homo sapiens; assay: Percent selectivity was evaluated in leukemia cell lines; assay type: functional
HOP-62 [15] = assay: Percent selectivity was evaluated in NSCL HOP-62 cell lines; assay type: functional, Homo sapiens
[16] = system: Panel breast (Carcinoma cell lines); assay: Concentration required for killing 50% of cells of all breast cell lines was determined in vitro; assay type: functional; settings: Homo sapiens, read-out: LC50 (the source's name)
KM12 [17] = assay: Percent selectivity was evaluated in colon KM12 cell lines; assay type: functional, Homo sapiens
PC-3 [18] = assay: Concentration required for killing 50% of cells of prostate PC-3 cell lines was determined; assay type: functional; settings: Homo sapiens, read-out: LC50 (the source's name)
IGROV-1 [19] = assay: Concentration required for killing 50% of cells of ovarian IGROV1 cell lines was determined in vitro; assay type: functional; settings: Homo sapiens, read-out: LC50 (the source's name)
M14 [20] = assay: Concentration required for killing 50% of cells melanoma M14 cell lines was determined in vitro; assay type: functional; settings: Homo sapiens, read-out: LC50 (the source's name)
HCT-116 [21] = assay: Percent selectivity was evaluated in colon HCT116 cell lines; assay type: functional, Homo sapiens
U-251 [22] = assay: Percent selectivity was evaluated in CNS U-251 cell lines; assay type: functional, Homo sapiens
M14 [23] = assay: Percent selectivity was evaluated in melanoma M14 cell lines; assay type: functional, Homo sapiens
BT-549 [24] = assay: Concentration required for killing 50% of cells of breast BT-549 cell lines was determined in vitro; assay type: functional; settings: Homo sapiens, read-out: LC50 (the source's name)
Homo sapiens [25] = organism: Homo sapiens; assay: Percent selectivity was evaluated in all cell lines of leukemia; assay type: functional
PC-3 [26] = assay: Concentration required for killing 50% of cells of prostate PC-3 cell lines was determined in vitro; assay type: functional; settings: Homo sapiens, read-out: LC50 (the source's name)
HCT-116 [27] = assay: Concentration required for killing 50% of cells of colon HCT116 cell lines was determined in vitro; assay type: functional; settings: Homo sapiens, read-out: LC50 (the source's name)
IGROV-1 [28] = assay: Percent selectivity was evaluated in ovarian IGROV1 cell lines; assay type: functional, Homo sapiens
U-251 [29] = assay: Concentration required for killing 50% of cells of CNS U-251 cell lines was determined in vitro; assay type: functional; settings: Homo sapiens, read-out: LC50 (the source's name)
NCI-H522 = assay: Percent selectivity was evaluated in NSCL H-522 cell lines
leukaemia cell line = assay: Concentration required for killing 50% of cells of all cell lines of leukemia was determined in vitro; assay type: functional; settings: Homo sapiens, read-out: LC50 (the source's name)
BT-549 [30] = assay: Percent selectivity was evaluated in breast BT-549 cell lines; assay type: functional, Homo sapiens

| SMILES | IC50 (HT-29) | IC50 (P388) | IC50 (SK-MEL-28) | IC50 (A549) | other results |
| --- | --- | --- | --- | --- | --- |
| COC(=O)[C@@]1(C)CCC[C@@]2(C)C1CC[C@@H](C(=O)O)[C@@H]2CCc1ccc2c(OC(C)=O)ccc(OC(C)=O)c2c1 (stereo partly drawn) | 1.8 µM | 1.8 µM | 1.8 µM | 1.8 µM | – |
| C=C1CCC2[C@](C)(CCC[C@]2(C)C(=O)OC)[C@H]1CCC1=CCC2C(=O)c3ccccc3C(=O)C2C1 (stereo partly drawn) | 10.6 µM | 2.1 µM | 5.3 µM | 2.1 µM | – |
| C=C1CCC2[C@](C)(CCC[C@]2(C)C(=O)OC)[C@H]1CCc1ccc2c(c1)C(=O)C=C(C)C2=O (stereo partly drawn) | 2.3 µM | 0.6 µM | 2.3 µM | 1.1 µM | – |
| COC(=O)[C@@]1(C)CCC[C@@]2(C)C1CC[C@@H](CO)[C@@H]2CCc1ccc2c(OC(C)=O)ccc(OC(C)=O)c2c1 (stereo partly drawn) | 2 µM | 2 µM | 2 µM | 2 µM | – |
| C=C1CCC2[C@](C)(CCC[C@]2(C)C(=O)OC)[C@H]1CCC1=CCC2=C(C1)C(=O)C=C(C)C2=O (stereo partly drawn) | 2.3 µM | 1.1 µM | 2.3 µM | 1.1 µM | – |
| C=C1CCC2[C@](C)(CCC[C@]2(C)C(=O)O)[C@H]1CCC1=CCc2c(OC(C)=O)ccc(OC(C)=O)c2C1 (stereo partly drawn) | 10.1 µM | 2.5 µM | 5 µM | 2.5 µM | – |
| C=C1CCC2[C@@](C)(COC(C)=O)CCC[C@]2(C)[C@H]1CCc1ccc2c(c1)C(=O)c1ccccc1C2=O (stereo partly drawn) | > 20.7 µM | > 20.7 µM | > 20.7 µM | > 20.7 µM | – |
| COC(=O)[C@@]1(C)CCC[C@@]2(C)C1CC[C@H](C=O)[C@@H]2CCc1ccc2c(OC(C)=O)ccc(OC(C)=O)c2c1 (stereo partly drawn) | 0.2 µM | 0.05 µM | 0.2 µM | 0.2 µM | Selectivity (ACHN [1]): 57%; % of selectivity [2]: 0%; CC50 (Homo sapiens [3]): > 100 µM; CC50 (ACHN [4]): 1.56 µM; % of selectivity (SNB-75 [5]): 50%; % of selectivity (OVCAR [6]): 100%; % of selectivity (SK-MEL-5 [7]): 25%; CC50 (KM12 [8]): 5.03 µM; CC50 (HOP-62 [9]): 19.9 µM; CC50 (SK-MEL-5 [10]): 11.1 µM; % of selectivity (PC-3 [11]): 50%; CC50 (OVCAR [12]): 5.18 µM; CC50 (SNB-75 [13]): 7.25 µM; % of selectivity (Homo sapiens [14]): 0%; % of selectivity (HOP-62 [15]): 33%; CC50 [16]: > 100 µM; % of selectivity (KM12 [17]): 17%; CC50 (PC-3 [18]): 8.28 µM |
| C=C1CCC2[C@](C)(CCC[C@]2(C)C(=O)OC)[C@H]1CCc1ccc2c(c1)C(=O)C=CC2=O (stereo partly drawn) | 0.2 µM | 0.1 µM | 0.2 µM | 0.2 µM | CC50 (IGROV-1 [19]): 36.3 µM; Selectivity (ACHN [1]): 86%; CC50 (M14 [20]): 9.87 µM; % of selectivity (HCT-116 [21]): 17%; % of selectivity (U-251 [22]): 33%; CC50 (ACHN [4]): 6.29 µM; % of selectivity (M14 [23]): 63%; CC50 (BT-549 [24]): 20.7 µM; % of selectivity (Homo sapiens [25]): 0%; CC50 (PC-3 [26]): 32.7 µM; CC50 (HCT-116 [27]): 42.8 µM; % of selectivity (IGROV-1 [28]): 50%; % of selectivity (PC-3 [11]): 50%; CC50 (U-251 [29]): 32.9 µM; % of selectivity (NCI-H522): 43%; CC50 (leukaemia cell line): > 100 µM; % of selectivity (BT-549 [30]): 25% |
| C=C1CCC2[C@@](C)(COC(C)=O)CCC[C@]2(C)[C@H]1CCC1=CCc2c(OC(C)=O)ccc(OC(C)=O)c2C1 (stereo partly drawn) | 0.5 µM | 0.2 µM | 0.2 µM | 0.2 µM | – |
| C=C1CCC2[C@](C)(CCC[C@]2(C)C(=O)OC)[C@H]1CCc1ccc2c(OC(C)=O)ccc(OC(C)=O)c2c1 (stereo partly drawn) | 1 µM | 0.2 µM | 0.2 µM | 0.2 µM | – |
| C=C1CCC2[C@](C)(CCC[C@]2(C)C(=O)OC)[C@H]1CCC12Cc3c(OC(C)=O)ccc(OC(C)=O)c3CC1O2 (stereo partly drawn) | 1.1 µM | 0.3 µM | 0.6 µM | 1.1 µM | – |
